From ChEMBL document CHEMBL1221166, “Molecular basis of inverse agonism in a G protein-coupled receptor” (Nat Chem Biol, 2005)
Active and inactive are the calls of the source. The calls are words filed in the database; no cut-off is given here.

target: T1, Alpha-2A adrenergic receptor (Homo sapiens) (UniProt P08913); assay: Partial agonist activity at adrenergic alpha2A receptor expressed in HEK293 cells coexpressing yellow fluorescent and cyan fluorescent protein assessed as effect on kinetics of receptor conformational change by FRET assay; assay type: functional, cell-based
T1 sequence (whole entry): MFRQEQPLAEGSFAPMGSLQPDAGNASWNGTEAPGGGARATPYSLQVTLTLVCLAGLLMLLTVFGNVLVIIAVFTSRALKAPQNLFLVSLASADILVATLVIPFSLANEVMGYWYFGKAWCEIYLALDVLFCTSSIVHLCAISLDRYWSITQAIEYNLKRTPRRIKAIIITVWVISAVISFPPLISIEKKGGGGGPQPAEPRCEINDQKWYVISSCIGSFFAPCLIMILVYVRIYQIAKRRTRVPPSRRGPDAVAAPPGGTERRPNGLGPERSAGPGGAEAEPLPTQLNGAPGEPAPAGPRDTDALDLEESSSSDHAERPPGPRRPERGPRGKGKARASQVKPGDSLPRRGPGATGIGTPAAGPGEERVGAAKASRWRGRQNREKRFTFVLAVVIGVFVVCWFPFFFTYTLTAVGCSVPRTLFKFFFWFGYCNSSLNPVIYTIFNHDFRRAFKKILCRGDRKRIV
How it was run: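 HEK293 cells expressing α2AAR tagged with CFP/YFP were superfused rapidly with ligand at room temperature. The time course of the corrected FYFP/FCFP ratio was fitted with a monoexponential equation to give kobs. kobs was then plotted against the percentage FRET change.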

Structure (SMILES) | Activity
COc1nc(C)nc(Cl)c1NC1=NCCN1 | Active
Clc1cccc(Cl)c1NC1=NCCN1 | Active
Cc1cc(C(C)(C)C)c(O)c(C)c1CC1=NCCN1 | Active
NCCc1ccc(O)c(O)c1 | Active

target: T1, Alpha-2A adrenergic receptor (Homo sapiens); assay: Inverse agonist activity at adrenergic alpha2A receptor expressed in HEK293 cells coexpressing yellow fluorescent and cyan fluorescent protein assessed as increase in resonance signal at 100 uM by FRET assay; assay type: functional, cell-based
How it was run: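 Single HEK293 cells expressing α2AAR tagged with CFP/YFP were grown on coverslips and kept at room temperature. They were continuously superfused with HEPES buffer at pH 7.4 (137 mM NaCl, 0.1% BSA), and ligand was applied by solenoid-valve rapid superfusion. YFP and CFP emissions were recorded by dual-emission photometry on a 100× oil objective. FRET was taken as the spillover-corrected ratio FYFP/FCFP, with photobleaching drift subtracted where needed.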

Structure (SMILES) | Activity
CN1CC[C@]2(CCN3CCc4c(oc5ccccc45)[C@@H]3C2)N(C)C1=O | Active
COC1(C2=NCCN2)COc2ccccc2O1 (stereo unspecified) | Active
